For one test, the target named is T1, fMet-Leu-Phe receptor (Homo sapiens, UniProt P21462).
T1 sequence (P21462 whole entry): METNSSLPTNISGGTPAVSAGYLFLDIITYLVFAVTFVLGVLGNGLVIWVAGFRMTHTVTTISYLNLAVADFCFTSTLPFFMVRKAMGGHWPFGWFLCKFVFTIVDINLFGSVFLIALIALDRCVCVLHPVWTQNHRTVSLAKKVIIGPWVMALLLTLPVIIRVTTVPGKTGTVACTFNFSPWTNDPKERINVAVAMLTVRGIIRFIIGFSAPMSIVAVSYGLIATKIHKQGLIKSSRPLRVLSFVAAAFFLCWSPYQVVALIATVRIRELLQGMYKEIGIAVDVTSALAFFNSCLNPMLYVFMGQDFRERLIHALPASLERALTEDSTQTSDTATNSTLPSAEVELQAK
Nature of the test: Inhibitory activity against human formylpeptide receptor (FPR) of human leukemia HL-60 cells. It is filed as cell-based. Summed up:
(§1)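 HL-60 cells differentiated 48 h with 0.2 mM dibutyryl cAMP, washed, then treated with 5 μM cytochalasin B (5–10 min, 37 °C). Stimulated 10 min with 30 nM f-MLF. N-acetyl-β-D-glucosaminidase release read at 410 nm on p-nitrophenyl substrate after spontaneous-release subtraction. Duplicate wells; IC20/IC50 as mean ± SD of independent experiments.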

Test [1] addresses T2, fMet-Leu-Phe receptor (Homo sapiens) (UniProt P21462).
T2 sequence (whole entry): T1 sequence (P21462 whole entry)
Nature of the test: Inhibitory activity against Human formylpeptide receptor (FPR) of human leukemia HL-60 cells. It is filed as cell-based. Summed up:
as §1

The record followed here is ChEMBL document CHEMBL1135620, “Cyclosporins: structure-activity relationships for the inhibition of the human FPR1 formylpeptide receptor” (J Med Chem, 2002).

Bounds are passed on as bounds.

For the molecule `CC/C=C/C[C@@H](C)[C@@H](O)[C@H]1C(=O)N[C@@H](CCC)C(=O)N(C)CC(=O)N(C)[C@@H](CC(C)C)C(=O)N[C@@H](C(C)C)C(=O)N(C)[C@@H](CC(C)C)C(=O)N[C@@H](C)C(=O)N[C@H](C)C(=O)N(C)[C@@H](CC(C)C)C(=O)N(C)[C@@H](CC(C)C)C(=O)N(C)[C@@H](C(C)C)C(=O)N1C`, the IC50 against fMet-Leu-Phe receptor was greater than 10000 nM.

`C/C=C/C[C@@H](C)[C@@H](O)[C@H]1C(=O)N[C@@H](CC)C(=O)N(C)CC(=O)N(C)[C@@H](CC(C)C)C(=O)N[C@@H](C(C)C)C(=O)N(C)[C@@H](CC(C)C)C(=O)N[C@@H](C)C(=O)N[C@H](C)C(=O)N(C)[C@@H](CC(C)C)C(=O)N(C)[C@@H](CC(C)C)C(=O)N(C)[C@@H]([C@@H](C)CC)C(=O)N1C`: the half-maximal inhibitory concentration (IC50) at fMet-Leu-Phe receptor (hl-60) was greater than 10000 nM. As for `CC/C=C/C[C@@H](C)[C@@H](O)[C@H]1C(=O)N[C@@H]([C@@H](C)O)C(=O)N(C)CC(=O)N(C)[C@@H](CC(C)C)C(=O)N[C@@H](C(C)C)C(=O)N(C)[C@@H](CC(C)C)C(=O)N[C@@H](C)C(=O)N[C@H](C)C(=O)N(C)[C@@H](CC(C)C)C(=O)N(C)[C@@H](CC(C)C)C(=O)N(C)[C@@H](C(C)C)C(=O)N1C`, the IC50 at fMet-Leu-Phe receptor was greater than 10000 nM. On to `C/C=C/C[C@@H](C)[C@@H](O)[C@H]1C(=O)N[C@@H]([C@@H](C)O)C(=O)N(C)CC(=O)N(C)[C@@H](CC(C)C)C(=O)N[C@@H](C(C)C)C(=O)N(C)[C@@H](CC(C)C)C(=O)N[C@@H](C)C(=O)N[C@H](C)C(=O)N(C)[C@@H](CC(C)C)C(=O)N[C@@H](CC(C)C)C(=O)N(C)[C@@H](C(C)C)C(=O)N1C`, for which the IC50 against fMet-Leu-Phe receptor was greater than 3000 nM.

At fMet-Leu-Phe receptor, `CC/C=C/C[C@@H](C)[C@@H](O)[C@H]1C(=O)N[C@@H](CC)C(=O)N(C)CC(=O)N(C)[C@@H]([C@@H](C)CC)C(=O)N[C@@H](C(C)C)C(=O)N(C)[C@@H](CC(C)C)C(=O)N[C@@H](C)C(=O)N[C@H](C)C(=O)N(C)[C@@H](CC(C)C)C(=O)N(C)[C@@H](CC(C)C)C(=O)N(C)[C@@H](C(C)C)C(=O)N1C` registered an IC50 of 7000 nM. Turning to `CC(C)C[C@@H]1NC(=O)[C@@H](CC(C)C)N(C)C(=O)CN(C)C(=O)[C@H]([C@@H](C)O)NC(=O)[C@H]([C@H](O)[C@H](C)C/C=C/CO)N(C)C(=O)[C@H](C(C)C)N(C)C(=O)[C@H](CC(C)C)NC(=O)[C@H](CC(C)C)N(C)C(=O)[C@@](O)(C(C)C)NC(=O)[C@H](C)NC(=O)[C@@H](CC(C)C)N(C)C1=O`, the IC20 in test [1] is 470 nM. As for `CC/C=C/C[C@@H](C)[C@@H](O)[C@H]1C(=O)N[C@@H](CC)C(=O)N(C)CC(=O)N(C)[C@@H](CC(C)(C)O)C(=O)N[C@H](C(C)C)C(=O)N(C)[C@H](CC(C)C)C(=O)N[C@@H](C)C(=O)N[C@H](C)C(=O)N(C)[C@@H](CC(C)C)C(=O)N(C)[C@@H](CC(C)C)C(=O)N(C)[C@@H](C(C)C)C(=O)N1C`, the 20% effect level in test [1] (IC20) was put at 1700 nM. In test [1], `C/C=C/C[C@@H](C)[C@@H](O)[C@H]1C(=O)N[C@@H](CCC)C(=O)N(C)CC(=O)N(C)[C@H](CC(C)C)C(=O)N[C@H](C(C)C)C(=O)N(C)[C@H](CC(C)C)C(=O)N[C@@H](C)C(=O)N[C@H](C)C(=O)N[C@@H](CC(C)C)C(=O)N(C)[C@@H](CC(C)C)C(=O)N(C)[C@@H](C(C)C)C(=O)N1C` gave an IC20 of 2100 nM.

Take `C/C=C/C[C@@H](C)[C@@H](O)[C@H]1C(=O)N[C@@H]([C@@H](C)O)C(=O)N(C)CC(=O)N[C@@H](CC(C)C)C(=O)N[C@@H](CC(C)C)C(=O)N(C)[C@H](CC(C)C)C(=O)N[C@@H](C)C(=O)N[C@](O)(C(C)C)C(=O)N(C)[C@@H](CC(C)C)C(=O)N[C@@H](CC(C)C)C(=O)N(C)[C@@H](C(C)C)C(=O)N1C`: the IC20 in test [1] turned out to be 140 nM. The molecule `C/C=C/C[C@@H](C)[C@@H](O)[C@H]1C(=O)N[C@@H](CC)C(=O)N(C)CC(=O)N[C@@H]([C@@H](C)CC)C(=O)N[C@H](C(C)C)C(=O)N(C)[C@H](CC(C)C)C(=O)N[C@@H](C)C(=O)N[C@H](C)C(=O)N(C)[C@@H](CC(C)C)C(=O)N(C)[C@@H](CC(C)C)C(=O)N(C)[C@@H](C(C)C)C(=O)N1C` showed an IC20 in test [1] of 2800 nM. In turn, `C/C=C/C[C@@H](C)[C@@H](O)[C@H]1C(=O)N[C@@H](CC)C(=O)N(C)CC(=O)N[C@@H](C(C)C)C(=O)N[C@H](C(C)C)C(=O)N(C)[C@H](CC(C)C)C(=O)N[C@@H](C)C(=O)N[C@H](C)C(=O)N(C)[C@@H](CC(C)C)C(=O)N(C)[C@@H](CC(C)C)C(=O)N(C)[C@@H](C(C)C)C(=O)N1C` displayed an IC20 in test [1] greater than 10000 nM. With `CC/C=C/C[C@@H](C)[C@@H](O)[C@H]1C(=O)N[C@@H](CC)C(=O)N(C)CC(=O)N(C)[C@H](CC(C)C)C(=O)N[C@H](C(C)C)C(=O)N(C)[C@H](CC(C)C)C(=O)N[C@@H](C)C(=O)N[C@H](CCCCN)C(=O)N(C)[C@@H](CC(C)C)C(=O)N(C)[C@@H](CC(C)C)C(=O)N(C)[C@@H](C(C)C)C(=O)N1C`, it took 500 nM to reach the 20% level in test [1] (IC20).

The molecule `C/C=C/C[C@@H](C)[C@@H](O)[C@H]1C(=O)N[C@@H](C)C(=O)N(C)CC(=O)N(C)[C@H](CC(C)C)C(=O)N[C@H](C(C)C)C(=O)N(C)[C@H](CC(C)C)C(=O)N[C@@H](C)C(=O)N[C@H](C)C(=O)N(C)[C@@H](CC(C)C)C(=O)N[C@@H](CC(C)C)C(=O)N(C)[C@@H](C(C)C)C(=O)N1C` had an IC20 in test [1] of 200 nM. As to `CC/C=C/C[C@@H](C)[C@@H](O)[C@H]1C(=O)N[C@@H](CC)C(=O)N(C)CC(=O)N(C)[C@@H](Cc2ccccc2)C(=O)N[C@H](C(C)C)C(=O)N(C)[C@H](CC(C)C)C(=O)N[C@@H](C)C(=O)N[C@H](C)C(=O)N(C)[C@@H](CC(C)C)C(=O)N(C)[C@@H](CC(C)C)C(=O)N(C)[C@@H](C(C)C)C(=O)N1C`, the IC20 in test [1] came to 4000 nM. On the same count and under the same terms, then `C/C=C/C[C@@H](C)[C@@H](O)[C@H]1C(=O)N[C@@H](CC)C(=O)N(C)CC(=O)N(C)[C@H](CC(C)C)C(=O)N[C@H](C(C)C)C(=O)N[C@@H](CC(C)C)C(=O)N[C@@H](C)C(=O)N[C@H](C)C(=O)N(C)[C@@H](CC(C)C)C(=O)N(C)[C@@H](CC(C)C)C(=O)N(C)[C@@H](C(C)C)C(=O)N1C`, with greater than 10000 nM; and `CC[C@@H]1NC(=O)[C@H](CC2CCCCC2)N(C)C(=O)[C@H](C(C)C)N(C)C(=O)[C@H](CC(C)C)N(C)C(=O)[C@H](CC(C)C)N(C)C(=O)[C@@H](C)NC(=O)[C@H](C)NC(=O)[C@@H](CC(C)C)N(C)C(=O)[C@@H](C(C)C)NC(=O)[C@@H](CC(C)C)N(C)C(=O)CN(C)C1=O`, with 1690 nM; and `C/C=C/C[C@@H](C)C[C@H]1C(=O)N[C@@H](CC)C(=O)N(C)CC(=O)N(C)[C@H](CC(C)C)C(=O)N[C@H](C(C)C)C(=O)N(C)[C@H](CC(C)C)C(=O)N[C@@H](C)C(=O)N[C@H](C)C(=O)N(C)[C@@H](CC(C)C)C(=O)N(C)[C@@H](CC(C)C)C(=O)N(C)[C@@H](C(C)C)C(=O)N1C`, with 2400 nM. With `C/C=C/C[C@@H](C)[C@@H](O)[C@H]1C(=O)N[C@@H](CCC)C(=O)N(C)CC(=O)N(C)[C@H](CC(C)C)C(=O)N[C@H](C(C)C)C(=O)N(C)[C@H](CC(C)C)C(=O)N[C@@H](C)C(=O)N[C@H](C)C(=O)N(C)[C@@H](CC(C)C)C(=O)N[C@@H](CC(C)C)C(=O)N(C)[C@@H](C(C)C)C(=O)N1C`, in test [1], the IC20 was 660 nM. In the case of `CC/C=C/C[C@@H](C)[C@@H](O)[C@H]1C(=O)N[C@@H](CC)C(=O)N(C)[C@@H](Cc2ccccc2)C(=O)N(C)[C@H](CC(C)C)C(=O)N[C@H](C(C)C)C(=O)N(C)[C@H](CC(C)C)C(=O)N[C@@H](C)C(=O)N[C@H](C)C(=O)N(C)[C@@H](CC(C)C)C(=O)N(C)[C@@H](CC(C)C)C(=O)N(C)[C@@H](C(C)C)C(=O)N1C`, the IC20 in test [1] is greater than 10000 nM. Take `CC/C=C/C[C@@H](C)[C@@H](O)[C@H]1C(=O)N[C@@H](CC)C(=O)N(C)CC(=O)N(C)[C@H](CC(C)C)C(=O)N[C@H](C(C)C)C(=O)N(C)[C@H](CC(C)C)C(=O)N[C@@H](CC)C(=O)N[C@H](C)C(=O)N(C)[C@@H](CC(C)C)C(=O)N(C)[C@@H](CC(C)C)C(=O)N(C)[C@@H](C(C)C)C(=O)N1C`: in test [1], the IC20 was greater than 10000 nM. For the molecule `CC(C)C[C@@H]1C(=O)N[C@@H](C(C)C)C(=O)N(C)[C@H](CC(C)C)C(=O)N[C@@H](C)C(=O)N[C@H](C)C(=O)N(C)[C@@H](CC(C)C)C(=O)N(C)[C@@H](CC(C)C)C(=O)N(C)[C@@H](C(C)C)C(=O)N(C)[C@@H](CC(C)C)C(=O)N[C@@H](C(C)C)C(=O)N(C)CC(=O)N1C`, in test [1], the IC20 was 4200 nM.

Consider `C/C=C/C[C@@H](C)[C@@H](O)[C@H]1C(=O)N[C@@H]([C@@H](C)O)C(=O)N(C)CC(=O)N(C)[C@H](CC(C)C)C(=O)N[C@@H]([C@@H](C)CC)C(=O)N(C)[C@H](CC(C)C)C(=O)N[C@@H](C)C(=O)N[C@](O)(C(C)C)C(=O)N(C)[C@@H](CC(C)C)C(=O)N[C@@H](CC(C)C)C(=O)N(C)[C@@H](C(C)C)C(=O)N1C`, for which the 20% effect concentration (IC20) in test [1] was found to be 290 nM. On the same count and under the same terms, with `CC/C=C/C[C@@H](C)[C@@H](O)[C@H]1C(=O)N[C@@H]([C@@H](C)O)C(=O)N(C)CC(=O)N(C)[C@H](CC(C)C)C(=O)N[C@H](C(C)C)C(=O)N(C)[C@H](CC(C)C)C(=O)N[C@@H](C)C(=O)N[C@H](C)C(=O)N(C)[C@@H](CC(C)C)C(=O)N(C)[C@@H](CC(C)C)C(=O)N(C)[C@@H](C(C)C)C(=O)N1C` the figure was 2200 nM.

In turn, `C/C=C/C[C@@H](C)[C@@H](O)[C@H]1C(=O)N[C@@H]([C@@H](C)O)C(=O)NCC(=O)N(C)[C@H](CC(C)C)C(=O)N[C@@H](CC(C)C)C(=O)N(C)[C@H](CC(C)C)C(=O)N[C@@H](C)C(=O)N[C@](O)(C(C)C)C(=O)N(C)[C@@H](CC(C)C)C(=O)N[C@@H](CC(C)C)C(=O)N(C)[C@@H](C(C)C)C(=O)N1C` registered an IC20 in test [1] of 130 nM.

The term IC50 denotes the concentration at which inhibition is half-maximal. Low readings indicate greater potency, high ones weaker potency. By IC20 is commonly meant the concentration needed for an effect of 20%. A lower IC20 goes with an effect from little substance.
